Laboratory results published in the M2OR odorant receptor database.

Legend:
Conditions in all cases: stereoisomer not certain
[1] = target: T1, UniProt Q8VF43
T1 sequence (whole entry): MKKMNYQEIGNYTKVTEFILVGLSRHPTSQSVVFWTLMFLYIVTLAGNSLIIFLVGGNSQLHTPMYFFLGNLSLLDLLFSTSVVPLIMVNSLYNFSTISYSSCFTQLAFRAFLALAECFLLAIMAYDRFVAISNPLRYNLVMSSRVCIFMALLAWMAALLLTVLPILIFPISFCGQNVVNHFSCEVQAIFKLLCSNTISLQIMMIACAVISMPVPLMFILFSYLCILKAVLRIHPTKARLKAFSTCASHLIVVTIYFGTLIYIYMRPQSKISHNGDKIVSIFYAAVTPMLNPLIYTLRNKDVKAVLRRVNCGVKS
In short: (§1)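 Transient luciferase assays in mammalian cell lines were common, though methods varied by source. The values come from published papers and their supplementary material, with extra details from the original authors when needed. Responsive refers to a measured signal the original authors judged statistically different from baseline, and non-responsive (inactive) to the remainder.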

[2] = target: T2, UniProt Q8VF52
T2 sequence (whole entry): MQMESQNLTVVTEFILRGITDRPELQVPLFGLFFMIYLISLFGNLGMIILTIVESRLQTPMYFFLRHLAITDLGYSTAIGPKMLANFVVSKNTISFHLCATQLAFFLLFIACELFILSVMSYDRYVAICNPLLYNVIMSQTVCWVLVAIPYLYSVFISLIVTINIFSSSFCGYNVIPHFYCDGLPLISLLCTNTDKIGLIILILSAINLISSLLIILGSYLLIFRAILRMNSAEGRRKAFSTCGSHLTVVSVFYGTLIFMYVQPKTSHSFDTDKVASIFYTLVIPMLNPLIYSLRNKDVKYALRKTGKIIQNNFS
In short: as §1

[3] = target: T3, UniProt Q8VFM8
T3 sequence (whole entry): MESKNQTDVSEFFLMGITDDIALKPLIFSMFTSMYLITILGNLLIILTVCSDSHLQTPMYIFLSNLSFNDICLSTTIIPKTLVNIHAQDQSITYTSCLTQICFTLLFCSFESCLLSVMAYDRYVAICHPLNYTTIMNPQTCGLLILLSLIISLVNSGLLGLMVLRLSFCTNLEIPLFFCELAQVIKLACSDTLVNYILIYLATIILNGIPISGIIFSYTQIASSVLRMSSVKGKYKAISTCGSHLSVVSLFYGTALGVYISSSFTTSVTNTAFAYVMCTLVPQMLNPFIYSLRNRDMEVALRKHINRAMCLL
In short: as §1

[4] = target: T4, UniProt Q8VFP5
T4 sequence (whole entry): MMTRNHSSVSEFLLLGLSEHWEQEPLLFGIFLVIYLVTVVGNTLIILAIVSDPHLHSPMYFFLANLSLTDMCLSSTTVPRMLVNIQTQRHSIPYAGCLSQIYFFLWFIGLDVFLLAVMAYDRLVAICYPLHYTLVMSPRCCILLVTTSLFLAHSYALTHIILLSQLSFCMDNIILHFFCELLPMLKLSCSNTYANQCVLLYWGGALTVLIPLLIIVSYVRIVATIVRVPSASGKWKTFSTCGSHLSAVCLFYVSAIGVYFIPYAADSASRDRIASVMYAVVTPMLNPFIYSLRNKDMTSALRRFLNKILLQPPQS
In short: as §1

[5] = target: T5, UniProt Q8VG01
T5 sequence (whole entry): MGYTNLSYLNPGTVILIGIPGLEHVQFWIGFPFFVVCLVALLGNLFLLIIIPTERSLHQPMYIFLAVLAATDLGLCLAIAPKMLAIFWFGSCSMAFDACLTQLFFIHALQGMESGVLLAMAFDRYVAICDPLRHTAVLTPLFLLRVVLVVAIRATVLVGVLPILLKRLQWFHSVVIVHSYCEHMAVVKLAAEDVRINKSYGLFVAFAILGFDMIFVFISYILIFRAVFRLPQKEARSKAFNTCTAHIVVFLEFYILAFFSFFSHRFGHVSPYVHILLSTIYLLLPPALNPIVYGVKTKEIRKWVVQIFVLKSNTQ
In short: as §1

[6] = target: UniProt Q8VF87
In short: as §1

Measured: odorant receptor agonist call;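 also: active if original authors judged signal statistically different from baseline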

Chain of UniProt Q8VF87 (Q8VF87 as listed by the source): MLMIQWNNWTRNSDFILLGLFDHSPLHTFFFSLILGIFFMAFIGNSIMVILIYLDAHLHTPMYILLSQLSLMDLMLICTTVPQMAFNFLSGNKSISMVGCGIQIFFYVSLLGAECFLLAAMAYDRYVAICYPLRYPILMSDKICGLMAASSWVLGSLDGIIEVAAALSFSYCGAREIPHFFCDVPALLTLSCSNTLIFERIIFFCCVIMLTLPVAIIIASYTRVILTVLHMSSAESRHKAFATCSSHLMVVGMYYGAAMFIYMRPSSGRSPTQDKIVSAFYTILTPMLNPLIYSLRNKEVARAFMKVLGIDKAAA

CSSCc1ccco1
not listed: [6]
inactive: all other assays above

CC1CC=CCCCCCCCCCC(=O)C1 (stereo unspecified)
not listed: [6]
inactive: all other assays above

CCc1ccc(O)cc1
not listed: [6]
inactive: all other assays above

CCCCCC(=Cc1ccccc1)C(OC)OC
not listed: [6]
inactive: all other assays above

C=CC(=C)CCC=C(C)C
not listed: [6]
inactive: all other assays above

COc1ccccc1
not listed: [6]
inactive: all other assays above

c1ccc2ncccc2c1
active: [2]
not listed: [6]
inactive: all other assays above

CNc1ccccc1C(=O)OC
not listed: [6]
inactive: all other assays above

C=C(C)C1CCC2(C)OC2C1 (stereo unspecified)
not listed: [6]
inactive: all other assays above

C=C(C)C1CCC(C)C(O)C1 (stereo unspecified)
not listed: [6]
inactive: all other assays above

CCC(S)C(C)CO (stereo unspecified)
inactive: [6]

O=C([O-])CCCCCCC(=O)[O-].[H+].[H+]
not listed: [6]
inactive: all other assays above

CCOC(=O)CC(C)C
not listed: [6]
inactive: all other assays above

CC(=O)C1(C)CC2=C(CCCC2(C)C)CC1C (stereo unspecified)
not listed: [6]
inactive: all other assays above

CCc1ccccc1O
not listed: [6]
inactive: all other assays above

CCSCC
not listed: [6]
inactive: all other assays above

CCCCCC=CCCC=O
not listed: [6]
inactive: all other assays above

CCCCCCCCCCOC(C)=O
not listed: [6]
inactive: all other assays above

COc1nccnc1C
not listed: [6]
inactive: all other assays above

CCC=CCCC=CC=O
not listed: [6]
inactive: all other assays above

CCOC(=O)C(C)CC (stereo unspecified)
not listed: [6]
inactive: all other assays above
